This is a sample that favours compounds with a hit; in the whole collection about 1.6% have one here.
GSTO1 inh – inhibitors of recombinant GSTO1, primary screen, counter-screen for RBBP9 inhibitor project, biochemical, fluorescence polarization; Glutathione S-transferase omega-1 (Homo sapiens), P78417; activity-based probe fluorescence polarization; inhibition, % at 5.96 µM; hit rate 1.1% among 300,000; AID 1974, 2009;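 active means inhibition above the campaign mean inhibition plus 3 SD, cut at about 35% in these data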;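 further: 0% = GSTO1-1 with DMSO and 100% = wells lacking GSTO1-1 enzyme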
JMJD2C inh – inhibitors of GASC-1 histone demethylase, primary screen, biochemical, fluorescence, DELFIA europium | AID 2099, 2009 | inhibition, % at 2.35 µM | GST-JMJD2C(1-420) H3K9me3 demethylation | Lysine-specific demethylase 4C (Homo sapiens), Q9H3R0 | hit rate 0.069% among 330,000;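 active means more than half of a compound's replicate wells show inhibition beyond 50%, single wells judged on their own value; inconclusive means some, but no more than half, of replicates pass 50% inhibition; inactive means no replicate passes 50% inhibition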;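 further: signal counts dimethyl H3K9 product captured on neutravidin plate; 0% = median of DMSO wells and 100% = 0.3 times that DMSO median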
Target sequence (Q9H3R0 1-420 limits assumed): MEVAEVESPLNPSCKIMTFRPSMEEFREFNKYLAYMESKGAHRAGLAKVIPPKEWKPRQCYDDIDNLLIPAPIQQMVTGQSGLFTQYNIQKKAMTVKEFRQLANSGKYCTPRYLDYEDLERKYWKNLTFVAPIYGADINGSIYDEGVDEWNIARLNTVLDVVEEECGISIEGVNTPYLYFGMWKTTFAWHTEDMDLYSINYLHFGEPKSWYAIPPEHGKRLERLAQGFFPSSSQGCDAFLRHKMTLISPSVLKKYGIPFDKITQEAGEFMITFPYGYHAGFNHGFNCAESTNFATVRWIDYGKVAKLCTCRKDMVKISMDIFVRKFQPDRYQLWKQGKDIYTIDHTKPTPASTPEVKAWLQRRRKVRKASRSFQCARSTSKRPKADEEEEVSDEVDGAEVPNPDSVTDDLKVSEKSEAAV
PAD4 inh – human PAD4 inhibitors, primary screen, biochemical, fluorescence polarization, 1536-well format | Protein-arginine deiminase type-4 (Homo sapiens), Q9UM07 | recombinant PAD4, RCA probe fluorescence polarization | inhibition, % at 6.36 µM | hit rate 0.41% among 330,000;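 active means percent inhibition above a cutoff equal to the mean of all tested compounds plus 3 SD, cut at about 15% in these data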;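 further: 0% = PAD4 with RCA probe and DMSO and 100% = probe without PAD4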
Apaf1 inhib – inhibitors of human Apaf-1 apoptosome, primary screen, biochemical, DEVD-Rh110 fluorescence, uHTS; AID 489030, 2010; hit rate 0.71% among 330,000; Apoptotic protease-activating factor 1 (Homo sapiens), O14727; reconstituted apoptosome caspase-3 activity; inhibition, % at 20 µM; active means inhibition of at least 40% at 20 µM;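 further: plate controls were DMSO wells for no effect and DEVD-CHO caspase inhibitor wells for full effect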
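System: reconstituted apoptosome with Apaf-1, cytochrome c, caspase-9, procaspase-3, dATP; Signal: Rh110 fluorescence intensity; Schedule: 30 min compound preincubation, 50 min activation, room temperature; Reagent: cytochrome c trigger plus (Z-DEVD)2-Rh110 caspase-3 substrate.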
TDP2 absorb – human TDP2 enzyme inhibitors, primary screen, biochemical, epi absorbance, recombinant enzyme | Tyrosyl-DNA phosphodiesterase 2 (Homo sapiens), O95551 | inhibition, % at 12.8 µM | hit rate 0.34% among 370,000 | T5PNP hydrolysis, p-nitrophenol absorbance 415 nm | AID 720702, 2013;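 active means inhibition above the mean of all tested compounds plus 3 SD, set per campaign, cut at about 25% in these data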;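 further: 0% = DMSO with enzyme and 100% = buffer with substrate but no TDP2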
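test system = human TDP2 enzyme | input = TDP2 enzyme at 120 nM final | medium = 50 mM Tris-HCl pH 7.5 with Mg2+, KCl, DTT, BSA | also added = T5PNP substrate, 5 mM | times = 2 h at 37 °C | technique = epi absorbance | benchmarks = high control without enzyme, low control DMSO plus TDP2 | replication = each compound tested once, singlicate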
SUMO HTRF inh – inhibitors of in vitro SUMOylation cascade, primary screen, biochemical, HTRF, uHTS; SUMO-conjugating enzyme UBC9 (Homo sapiens), P63279; HTRF SUMOylation assay, SAE1/SAE2 + UBC9; inhibition, % at 35 µM; hit rate 0.36% among 290,000; AID 2006, 2009; in the data active means inhibition above about 50%, passing the limit was not always enough; inconclusive means no clear call, values can overlap the other calls
The depositor's hits bear a star.

O=C1NC(c2cccc3ccccc23)Nc2ccccc21 (stereo not drawn) was read as TDP2 absorb 3.
Screening Cc1cc2ccccc2n1CCNC(=O)Cc1ccccc1 returned GSTO1 inh 5, JMJD2C inh -3, PAD4 inh 2, Apaf1 inhib 29, TDP2 absorb 6 and SUMO HTRF inh 12.
Screening O=C(Nc1sc2c(c1-c1nc3ccccc3s1)CCNC2)C(F)(F)F returned TDP2 absorb 1.
Screening Cn1cccc1C(=O)N1CCN(S(=O)(=O)c2cccs2)CC1 returned TDP2 absorb 9.
For Cc1oc2c(c(C)cc3oc(=O)c(CC(=O)N[C@@H](C)C(=O)O)c(C)c32)c1C the results were GSTO1 inh 2, JMJD2C inh -1, PAD4 inh 4, Apaf1 inhib 9, TDP2 absorb 2 and SUMO HTRF inh 51*.
`CCC[C@@H](CN1CCC[C@H]1CN1C(N)=NC[C@H]1CC(C)C)N1C[C@@H]([C@H](C)CC)N(CCCC2CCCC2)C1=N` gave PAD4 inh 4, Apaf1 inhib 53* and TDP2 absorb 6.
Cc1cccc(CCNC(=O)c2ccc(Sc3ccccc3Cl)c([N+](=O)[O-])c2)c1 was read as TDP2 absorb 7.
For CC(=O)N1CCc2c(sc(NC(=O)C3CC3)c2-c2nc3ccccc3s2)C1 the results were GSTO1 inh 6, JMJD2C inh 6, PAD4 inh 2, Apaf1 inhib 72*, TDP2 absorb 8 and SUMO HTRF inh 18.
`COC(=O)[C@H](CC(C)C)N(CCCc1cn(CC2CCCCC2)nn1)S(=O)(=O)c1ccccc1Br` gave TDP2 absorb -3.
CCN(CC(=O)NCC1CCCO1)S(=O)(=O)c1ccc(Cl)cc1 (stereo not drawn) was read as GSTO1 inh -6, JMJD2C inh 50*, PAD4 inh 3, Apaf1 inhib 3, TDP2 absorb -1 and SUMO HTRF inh 10.
`COc1ccc2nc(/C(C#N)=C\c3ccc(Oc4ccc([N+](=O)[O-])cn4)cc3)[nH]c2c1` gave GSTO1 inh 1, JMJD2C inh 0, PAD4 inh -2, Apaf1 inhib -6, TDP2 absorb -5 and SUMO HTRF inh 20.
`CCCCNC(=O)C[C@@H]1C(=O)N(Cc2ccc(OC)cc2)/C2=C/CCCCC[C@@]21C(=O)OCC` gave TDP2 absorb -13.
`Cc1ccsc1C(=O)OCc1nc2ccccc2c(=O)[nH]1` gave GSTO1 inh -4, JMJD2C inh 103*, PAD4 inh -4, Apaf1 inhib -8, TDP2 absorb -5 and SUMO HTRF inh -1.
For CC1=NN(c2ccccc2C(=O)O)C(=O)C1N=Nc1ccccc1 (stereo not drawn) the results were GSTO1 inh 36*, JMJD2C inh -1, PAD4 inh -5, Apaf1 inhib 12, TDP2 absorb -16 and SUMO HTRF inh 7.
Screening C=CCN(Cc1ccc2c(c1)OCO2)C(C#Cc1ccccc1)c1ccccc1C(F)(F)F (stereo not drawn) returned TDP2 absorb 2.
Screening COc1ccccc1C(=O)COC(=O)c1nc(Cl)ccc1Cl returned GSTO1 inh 6, JMJD2C inh 11, PAD4 inh 2, Apaf1 inhib 8 and TDP2 absorb 5.
Screening COCCN(Cc1ccccc1)C(=O)C1CCN(S(=O)(=O)c2ccc(OC)c(OC)c2)CC1 returned GSTO1 inh -7, JMJD2C inh 5, PAD4 inh 0, Apaf1 inhib -5 and TDP2 absorb 7.
Screening COc1ccc(Cc2n[nH]c(=S)n2NC(=O)Nc2ccc(Cl)c(Cl)c2)cc1 returned GSTO1 inh -7, PAD4 inh -8, Apaf1 inhib 21, TDP2 absorb -4 and SUMO HTRF inh 97*.
